Experimental data taken from ChEMBL document CHEMBL3259728, “Design, synthesis and biological evaluation of some novel substituted quinazolines as antitumor agents” (2014).

How the values were obtained:
Format in all cases: functional
[1] = Growth inhibition of human LOXIMVI cells at 10 uM after 48 hrs by SRB assay; settings: LOX IMVI, read-out: GI
Outline: (§1)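 NCI-60 primary one-dose screen run at the US NCI, with human tumour lines from nine cancer types. Compound added once at 10^-5 M, followed by 48 h incubation. End point was sulforhodamine B protein staining read spectrophotometrically. Result given as percent growth of treated cells against untreated controls, reported as % growth inhibition.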

[2] = Growth inhibition of human NCI-ADR-RES cells at 10 uM after 48 hrs by SRB assay; settings: read-out: GI; outline: as §1
[3] = Growth inhibition of human OVCAR8 cells at 10 uM after 48 hrs by SRB assay; settings: OVCAR-8, 48 h, read-out: GI; outline: as §1
SW-620 = experiment: Growth inhibition of human SW620 cells at 10 uM after 48 hrs by SRB assay; settings: SW-620, 48 h, read-out: GI; outline: as §1
CAKI-1 = experiment: Growth inhibition of human CAKI-1 cells at 10 uM after 48 hrs by SRB assay; settings: CAKI-1, 48 h, read-out: GI
Outline: (§2)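 NCI primary one-dose screen. A single concentration of 10^-5 M was added to the cell culture, followed by 48 h incubation and an SRB protein-dye endpoint read spectrophotometrically. Results are growth percentage relative to untreated control cells, reported as % growth inhibition.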

SF-268 = experiment: Growth inhibition of human SF268 cells at 10 uM after 48 hrs by SRB assay; settings: SF-268, 48 h, read-out: GI; outline: as §1
HT-29 = experiment: Growth inhibition of human HT-29 cells at 10 uM after 48 hrs by SRB assay; settings: HT-29, 48 h, read-out: GI; outline: as §1
RPMI-8226 = experiment: Growth inhibition of human RPMI8226 cells at 10 uM after 48 hrs by SRB assay; settings: RPMI-8226, 48 h, read-out: GI; outline: as §1
HOP-62 = experiment: Growth inhibition of human HOP62 cells at 10 uM after 48 hrs by SRB assay; settings: HOP-62, 48 h, read-out: GI; outline: as §1
COLO 205 = experiment: Growth inhibition of human COLO205 cells at 10 uM after 48 hrs by SRB assay; settings: COLO 205, 48 h, read-out: GI; outline: as §2
A498 = experiment: Growth inhibition of human A498 cells at 10 uM after 48 hrs by SRB assay; settings: A498, 48 h, read-out: GI; outline: as §2
[4] = Growth inhibition of human BT549 cells at 10 uM after 48 hrs by SRB assay; settings: BT-549, 48 h, read-out: GI; outline: as §2
NCI-H522 = experiment: Growth inhibition of human NCI-H522 cells at 10 uM after 48 hrs by SRB assay; settings: NCI-H522, 48 h, read-out: GI; outline: as §1
SN12C = experiment: Growth inhibition of human SN12C cells at 10 uM after 48 hrs by SRB assay; settings: read-out: GI; outline: as §1
SK-MEL-28 = experiment: Growth inhibition of human SK-MEL-28 cells at 10 uM after 48 hrs by SRB assay; settings: SK-MEL-28, 48 h, read-out: GI; outline: as §1
MDA-MB-468 = experiment: Growth inhibition of human MDA-MB-468 cells assessed as cell growth at 10 uM after 48 hrs by SRB assay; settings: MDA-MB-468, 48 h, read-out: GI; outline: as §1
[5] = Growth inhibition of human UACC257 cells at 10 uM after 48 hrs by SRB assay; settings: UACC-257, 48 h, read-out: GI; outline: as §1
TK-10 = experiment: Growth inhibition of human TK10 cells at 10 uM after 48 hrs by SRB assay; settings: TK-10, 48 h, read-out: GI; outline: as §1
MCF7 = experiment: Growth inhibition of human MCF7 cells at 10 uM after 48 hrs by SRB assay; settings: MCF7, 48 h, read-out: GI; outline: as §1
U-251 = experiment: Growth inhibition of human U251 cells at 10 uM after 48 hrs by SRB assay; settings: U-251, 48 h, read-out: GI; outline: as §1
[6] = Growth inhibition of human UO31 cells at 10 uM after 48 hrs by SRB assay; settings: UO-31, 48 h, read-out: GI; outline: as §1
[7] = Growth inhibition of human HOP92 cells at 10 uM after 48 hrs by SRB assay; settings: HOP-92, 48 h, read-out: GI; outline: as §1
786-0 = experiment: Growth inhibition of human 786-0 cells at 10 uM after 48 hrs by SRB assay; settings: 786-0, 48 h, read-out: GI; outline: as §2
NCI-H23 = experiment: Growth inhibition of human NCI-H23 cells at 10 uM after 48 hrs by SRB assay; settings: NCI-H23, 48 h, read-out: GI; outline: as §1
M14 = experiment: Growth inhibition of human M14 cells at 10 uM after 48 hrs by SRB assay; settings: M14, 48 h, read-out: GI; outline: as §1
SNB-19 = experiment: Growth inhibition of human SNB19 cells at 10 uM after 48 hrs by SRB assay; settings: SNB-19, 48 h, read-out: GI; outline: as §1
SNB-75 = experiment: Growth inhibition of human SNB75 cells at 10 uM after 48 hrs by SRB assay; settings: SNB-75, 48 h, read-out: GI; outline: as §1
[8] = Growth inhibition of human HCT15 cells at 10 uM after 48 hrs by SRB assay; settings: HCT-15, 48 h, read-out: GI; outline: as §1
NCI-H460 = experiment: Growth inhibition of human NCI-H460 cells at 10 uM after 48 hrs by SRB assay; settings: NCI-H460, 48 h, read-out: GI; outline: as §1
[9] = Growth inhibition of human HCC2998 cells at 10 uM after 48 hrs by SRB assay; settings: HCC 2998, 48 h, read-out: GI; outline: as §1
SK-OV-3 = experiment: Growth inhibition of human SKOV3 cells at 10 uM after 48 hrs by SRB assay; settings: SK-OV-3, 48 h, read-out: GI; outline: as §1
[10] = Growth inhibition of human SF539 cells at 10 uM after 48 hrs by SRB assay; settings: SF-539, 48 h, read-out: GI; outline: as §1
K562 = experiment: Growth inhibition of human K562 cells at 10 uM after 48 hrs by SRB assay; settings: K562, 48 h, read-out: GI; outline: as §1
HL-60(TB) = experiment: Growth inhibition of human HL-60(TB) cells at 10 uM after 48 hrs by SRB assay; settings: HL-60, 48 h, read-out: GI
Outline: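 NCI 60-cell-line primary screen: compound added at single concentration 10^-5 M, cultures incubated 48 h; end point by sulforhodamine B protein staining read spectrophotometrically; result given as growth percentage of treated versus untreated control cells, reported as % growth inhibition.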

SR = experiment: Growth inhibition of human SR cells at 10 uM after 48 hrs by SRB assay; settings: read-out: GI; outline: as §1
HCT-116 = experiment: Growth inhibition of human HCT116 cells at 10 uM after 48 hrs by SRB assay; settings: HCT-116, 48 h, read-out: GI; outline: as §1
[11] = Growth inhibition of human MOLT4 cells at 10 uM after 48 hrs by SRB assay; settings: MOLT-4, 48 h, read-out: GI; outline: as §1

SMILES	inhibition of growth at 10 µM [1]	inhibition of growth at 10 µM [2]	inhibition of growth at 10 µM [3]	inhibition of growth at 10 µM (SW-620)	inhibition of growth at 10 µM (CAKI-1)	inhibition of growth at 10 µM (SF-268)	inhibition of growth at 10 µM (HT-29)	inhibition of growth at 10 µM (RPMI-8226)	inhibition of growth at 10 µM (HOP-62)	inhibition of growth at 10 µM (COLO 205)	inhibition of growth at 10 µM [4]	inhibition of growth at 10 µM (NCI-H522)	inhibition of growth at 10 µM (SN12C)	inhibition of growth at 10 µM (SK-MEL-28)	inhibition of growth at 10 µM (MDA-MB-468)	inhibition of growth at 10 µM [5]	inhibition of growth at 10 µM (TK-10)	inhibition of growth at 10 µM (MCF7)	inhibition of growth at 10 µM (U-251)	inhibition of growth at 10 µM [6]	further results
Cc1ccc(C(=O)Nc2ccc(Cl)cc2C(=O)Nc2ccccn2)cc1	< 10%	< 10%	< 10%	< 10%	20%	13%	14%	15%	< 10%	< 10%	< 10%	22%	< 10%	< 10%	11%	< 10%	< 10%	19%	< 10%	13%	inhibition of growth at 10 µM (A498): 39%; inhibition of growth at 10 µM [7]: < 10%; inhibition of growth at 10 µM (786-0): < 10%; inhibition of growth at 10 µM (NCI-H23): < 10%; inhibition of growth at 10 µM (M14): < 10%; inhibition of growth at 10 µM (SNB-19): < 10%; inhibition of growth at 10 µM (SNB-75): 24%; inhibition of growth at 10 µM [8]: 14%; inhibition of growth at 10 µM (NCI-H460): < 10%; inhibition of growth at 10 µM [9]: < 10%; inhibition of growth at 10 µM (SK-OV-3): < 10%; inhibition of growth at 10 µM [10]: 22%; inhibition of growth at 10 µM (K562): 35%; inhibition of growth at 10 µM (HL-60(TB)): 16%; inhibition of growth at 10 µM (SR): < 10%; inhibition of growth at 10 µM (HCT-116): < 10%
Cc1ccc(-c2nc3ccc(Cl)cc3c(=O)n2NC(=O)CN)cc1	< 10%	< 10%	< 10%	< 10%	14%	< 10%	12%	< 10%	15%	< 10%	< 10%	< 10%	< 10%	< 10%	< 10%	< 10%	< 10%	12%	< 10%	11%	inhibition of growth at 10 µM [7]: < 10%; inhibition of growth at 10 µM (786-0): < 10%; inhibition of growth at 10 µM (NCI-H23): < 10%; inhibition of growth at 10 µM (M14): 11%; inhibition of growth at 10 µM (SNB-19): < 10%; inhibition of growth at 10 µM (SNB-75): 15%; inhibition of growth at 10 µM (NCI-H460): < 10%; inhibition of growth at 10 µM [9]: < 10%; inhibition of growth at 10 µM (SK-OV-3): < 10%; inhibition of growth at 10 µM [11]: < 10%; inhibition of growth at 10 µM [10]: 15%; inhibition of growth at 10 µM (K562): < 10%; inhibition of growth at 10 µM (HL-60(TB)): < 10%; inhibition of growth at 10 µM (SR): < 10%; inhibition of growth at 10 µM (HCT-116): 11%
